Source: PubChem BioAssay (several laboratories)
CHOP UPR activ: activators of apoptotic arm of unfolded protein response (CHOP); CHO-CHOP luciferase reporter, UPR activation, luminescence; percent of tunicamycin response over DMSO baseline; activation, % at 10 µM; hit rate 0.34% among 330,000; AID 449763;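 active means at 10 µM dose, activation of 40% or more, normalized to positive control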
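System: CHO-CHOP luciferase reporter cell line; amount: 500 cells/well; buffer or medium: F12 medium containing 10% fetal bovine serum; incubation: 6 h compound exposure at 37 °C after overnight seeding; measured by: luciferase luminescence after 10 min with Steady-Glo reagent; evaluation: % reporter activation, DMSO baseline versus tunicamycin full activation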
Cardio protect: modulators protecting cardiomyocytes from myocardial damage | AID 588492 | H9c2 cardiomyocytes, H2O2 injury protection, ATPLite, 2 h | protection from H2O2 cell death, % at 20 µM | hit rate 0.63% among 360,000;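 active means compounds giving at least 50% protection of heart cells from peroxide-induced death in the single-dose screen, raw or plate-pattern-corrected value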
CHOP inhibitor: CHOP inhibition in unfolded protein response. CHO-K1 CHOP-promoter luciferase, tunicamycin-induced, 15-18 h. inhibition, % at 10 µM. hit rate 3.8% among 220,000. AID 2732;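 active means compounds that reduced the stress-induced luciferase reporter signal by more than about 70% of percent inhibition, limit read from the data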
UPR XBP1 act: activators of adaptive arm of unfolded protein response (XBP1); CHO-XBP1 luciferase reporter, IRE1-XBP1 UPR activation, luminescence; percent of tunicamycin response, DMSO as zero; activation, % at 20 µM; hit rate 0.33% among 330,000;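 active means versus positive control, 20 µM dose yields 30% or more activation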
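Material: CHO-XBP1 cells stably carrying IRE1-XBP1-driven luciferase reporter / Amount: 1000 cells per well / Compound: 20 µM, 1% DMSO / Times: 6 h treatment, 37 °C / Detection: luciferase luminescence / Measure: % activation of reporter signal versus tunicamycin and DMSO controls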
hiPSC survival: increases survival of single human iPS cells; hiPSC single-cell survival, ATPlite luminescence; 100% = ROCK inhibitor wells, 0% = DMSO; AID 602274; hit rate 0.044% among 360,000; survival enhancement, % at 20 µM; in the data active means survival enhancement above about 18%;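 further: cells exposed to compounds for 16 hours before the ATP read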
Of the large screens only hits and unclear results are named; the others gave an inactive call. The full list was thinned out, with hits kept by preference.

CCOC(=O)c1ccc(NC(=O)CCC2COc3ccccc3O2)cc1 (stereo not given)	none
COc1cc(/C=C2\SC(N3CCc4ccccc4C3)=NC2=O)cc(OC)c1OC	Cardio protect 51.8
Cc1ccc(CNc2nc3ccccc3s2)s1	CHOP inhibitor 74.1
COc1cc(C)ccc1OCCOc1ccccc1Cl	CHOP inhibitor 76.1
NC(=S)NN=C(Cc1ccccc1)Cc1ccccc1	none
C=CCN1C=C2C(=O)C(C)(OC(=O)c3ccc(OC)cc3)C(=O)C(c3ccco3)=C2C=C1CCCC (stereo not given)	none
N#Cc1cccc(NC(=O)c2cc(C3CCCCN3C(=O)CCCc3ccccc3)on2)c1 (stereo not given)	none (no result: CHOP UPR activ, CHOP inhibitor, UPR XBP1 act)
COC(=O)COc1ccc2oc(=O)cc(-c3cc4cccc(OC)c4o3)c2c1	none (no result: CHOP inhibitor)
CCOC(=O)N1CCC(N2Cc3cccc(C(=O)Nc4ccc(OC)c(OC)c4)c3C2=O)CC1	Cardio protect 50
Cc1cnc(C(=O)OCC(=O)NC(=O)NC(C)C)cn1	CHOP inhibitor 77
Cc1ccc(NS(=O)(=O)c2cccc(C(=O)NCC(c3ccc(F)cc3)N3CCOCC3)c2)cc1 (stereo not given)	none (no result: CHOP inhibitor)
CC(C)c1ccc(/C=N/NC(=O)c2nnn(-c3nonc3N)c2CSC2=NCCS2)cc1	CHOP inhibitor 74
CC1(C)Cc2c(cnn2-c2ccccc2)-c2c1c1ccccc1n2CC(O)CCl (stereo not given)	CHOP inhibitor 94.0
CCNc1nc(NCC)nc(-n2nc(C)cc2C)n1	none
O=C(NCCc1c[nH]c2ccccc12)c1[nH]c(C(F)(F)F)nc1-c1ccccc1	none (no result: CHOP UPR activ, CHOP inhibitor, UPR XBP1 act)
CCn1c(O)c(N=N)c2ccccc21	none
Oc1ccc(C[C@H]2CN([C@@H](Cc3cccc(O)c3)CN3CCC[C@@H]3CN3C(=S)NC[C@@H]3Cc3ccccc3)C(=S)N2CC2CCCCC2)cc1	none (no result: CHOP UPR activ, CHOP inhibitor, UPR XBP1 act)
Cc1cc(C(=O)COC(=O)Cc2n[nH]c(=O)c3ccccc23)c(C)n1-c1ccc2c(c1)OCO2	CHOP inhibitor 84.6
CC(C)C1Cc2c(sc(NC(=S)NC(=O)c3ccccc3)c2C#N)CO1 (stereo not given)	CHOP inhibitor 83
CC1(C(=O)NCc2cccc(Cl)c2)Cc2c(-c3cccc(C(N)=O)c3)ccnc2O1 (stereo not given)	none (no result: CHOP UPR activ, CHOP inhibitor, UPR XBP1 act)
Cc1cc2c3c(c1)C(C)CC(C)(C)N3C(=O)C2=O (stereo not given)	none
CN(C)Cc1ccc(-c2nc3cccc4c3n2CCNC4=O)cc1	Cardio protect 53.1 (no result: CHOP inhibitor)
O=C(COc1cc(Cl)c(Cl)cc1Cl)Nc1cccc(O)c1	CHOP inhibitor 79.2
CCOC(=O)c1[nH]c(Cc2[nH]c(C(=O)OCC)c(C)c2CCC(=O)OC)c(CCC(=O)OC)c1C	CHOP inhibitor 85
COc1cc(NC(=O)c2csc3c2CCCC3)ncn1	CHOP inhibitor 72
CCOC(=O)[C@]12CCCC=C1N(Cc1ccco1)C(=O)[C@H](CC(=O)N1CCSCC1)C2	none (no result: CHOP UPR activ, Cardio protect, CHOP inhibitor, UPR XBP1 act)
CC(=O)Nc1ccc(SCC(=O)Nc2ccccc2N2CCOCC2)cc1	none (no result: CHOP inhibitor)
CCOC1(OCC)C(c2ccc(N)cc2)C(C#N)(C#N)C1(OCC)OCC (stereo not given)	CHOP inhibitor 88
COc1ccc(C(=O)/C=C/C(=O)N(Cc2ccccc2)C(C(=O)NC2CCCCC2)c2ccncc2)c(O)c1 (stereo not given)	none
C/C=C/CSc1nc2c(c(=O)[nH]c(=O)n2C)n1Cc1ccc(C)cc1	CHOP inhibitor 86.0
Cc1ccc(NC(=O)CSc2nc3ccc(Nc4nc(N5CCOCC5)nc(N5CCOCC5)n4)cc3s2)cc1	UPR XBP1 act 78 (no result: CHOP inhibitor)
N#Cc1ccc(NC(=O)Nc2ccc(Cl)cc2)cc1	CHOP inhibitor 77.5
Cc1ccc(C(C(=O)NC2CCCC2)N2CCc3ccccc32)cc1 (stereo not given)	CHOP inhibitor 79
COc1ccc(-c2cc(C(F)(F)F)n3nc(C(=O)N4CCN(C(=O)c5ccco5)CC4)cc3n2)cc1	Cardio protect 55.3 (no result: CHOP inhibitor)
O=C(CCc1nc2ccccc2c(=O)[nH]1)Nc1ccc(Cl)c(Cl)c1	Cardio protect 59.5
CCOC(=O)c1c(NC(=O)COC(=O)c2ccc(Cl)nc2)sc(C(=O)N(C)C)c1C	none (no result: CHOP inhibitor)
C=CC[n+]1c(/C=C2\C=Cc3cc(C)ccc3N2CC)ccc2ccccc21	CHOP inhibitor 72
CC(C)=CCn1c2ccc(NC(=S)NC3CC3)cc2c(=O)n1C	none (no result: CHOP UPR activ, CHOP inhibitor, UPR XBP1 act)
Cc1nc2cc(-c3cccc(F)c3)nn2c(C)c1CCC(=O)NC(C)CCc1ccco1 (stereo not given)	CHOP inhibitor 82
C=CCn1c(=NC(=O)c2ccc(S(=O)(=O)N3CCc4ccccc4C3)cc2)sc2cc(S(N)(=O)=O)ccc21	CHOP inhibitor 77
C/C(=N\NC(=O)c1nnn(-c2nonc2N)c1CSc1ccc(C)cc1)c1cccnc1	Cardio protect 55 (no result: CHOP UPR activ, CHOP inhibitor, UPR XBP1 act)
Cc1ccc(S(=O)(=O)NC(c2ccccc2)C(C)C(=O)n2nc(C)cc2C)cc1 (stereo not given)	CHOP inhibitor 73.1
Cc1c(-c2ccccc2)oc2c(C(=O)OCC(=O)Nc3ccc(C(N)=O)cc3)cccc2c1=O	Cardio protect 74
Cc1ccc2nc(NC(=O)c3cccc(-c4cc5ccccc5oc4=O)c3)sc2c1	UPR XBP1 act 121.8 (no result: Cardio protect, hiPSC survival)
CCOC(=O)c1c(C)[nH]c(C(=O)CSc2nnc(-c3ccncc3)n2CC)c1C	none
CC(C)N1C(=O)NC2NC(=O)N(C(C)C)C21 (stereo not given)	none (no result: CHOP UPR activ, CHOP inhibitor, UPR XBP1 act)
CS(=O)(=O)c1ncc(Cl)c(C(=O)Nc2ccc3ccccc3c2)n1	CHOP inhibitor 105.5 (no result: CHOP UPR activ, UPR XBP1 act)
CC1(C(=O)NS(=O)(=O)C2CC2)CCCN(C(=O)c2ccc(C(F)(F)F)cc2)C1 (stereo not given)	none (no result: CHOP UPR activ, CHOP inhibitor, UPR XBP1 act)
Cc1ccc2c(c1)NC(=O)C(CC(=O)NCCCN1CCCCC1)O2 (stereo not given)	none
COc1ccc(C(=O)/C=C2/C(=O)Nc3ccccc32)cc1	none (no result: CHOP inhibitor)
C/C(=N\Nc1cc(C)nc(-c2ccccc2O)n1)c1ccccc1	none
C(=C\c1ccccc1)/CN1CCN(c2ncnc3c2oc2ccccc23)CC1	CHOP inhibitor 94.0
Cc1cc(C)nc(NS(=O)(=O)c2ccc(NC(=O)CCC3COc4ccccc4O3)cc2)n1 (stereo not given)	CHOP inhibitor 77.4
O=C(COC(=O)CCc1nc2ccccc2c(=O)[nH]1)Nc1ccc2c(c1)OCO2	Cardio protect 52
COc1ccc(S(=O)(=O)Nc2cc(S(=O)(=O)N3CCOCC3)ccc2OC)cc1	none (no result: CHOP inhibitor)
S=C(Nc1ccc(Nc2ccccc2)cc1)NC1CCCCCC1	CHOP inhibitor 80
